Measurements published in ChEMBL document CHEMBL1141663, “Synthesis and antibacterial activity of bis-[2-hydroxy-3-(1,7,8,9,10-pentamethyl-3,5-dioxo-4-aza-tricyclo[5.2.1.0(2,6)]dec-8-en-4-yloxy)-propyl]-dimethyl-ammonium chloride” (2008).
The source made the active and inactive calls. No cut-off for these calls is given here.

Tests used:
[1] = tested on: Staphylococcus aureus; assay: Antibacterial activity against methicillin-resistant Staphylococcus aureus 85/06 isolates after 18 hrs; assay type: functional
Method in brief: (§1)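 Agar-dilution MIC on Mueller–Hinton II agar per CLSI guidelines. Aqueous test solutions were added to liquid agar to give two dilution series across 6.25–400 µg/mL. Solidified plates were spot-inoculated with 2 µL aliquots to a final inoculum of 10^4 […]. […] Strains were standard S. aureus strains or hospital patient isolates typed MSSA/MRSA.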

[2] = tested on: Staphylococcus aureus; assay: Antibacterial activity against Staphylococcus aureus ATCC 25923 at 100 ug/disk after 24 to 48 hrs by disc-diffusion method; assay type: functional; details: read-out: IZ
[3] = tested on: Staphylococcus aureus; assay: Antibacterial activity against methicillin-susceptible Staphylococcus aureus 102/06 isolates after 18 hrs; assay type: functional; method in brief: as §1
[4] = tested on: Escherichia coli; assay: Antibacterial activity against Escherichia coli ATCC 10538 at 100 ug/disk […] by disc-diffusion method; assay type: functional, organism-based
[5] = tested on: Pseudomonas aeruginosa; assay: Antibacterial activity against Pseudomonas aeruginosa NCTC 6749 at 100 ug/disk […] by disc-diffusion method; assay type: functional, organism-based
[6] = tested on: Staphylococcus aureus; assay: Antibacterial activity against Staphylococcus aureus NCTC 4163 after 18 hrs; assay type: functional; details: NCTC 4163, 18 h; method in brief: as §1
[7] = tested on: Staphylococcus aureus; assay: Antibacterial activity against methicillin-resistant Staphylococcus aureus 93/06 isolates after 18 hrs; assay type: functional; method in brief: as §1
[8] = tested on: Staphylococcus aureus; assay: Antibacterial activity against methicillin-resistant Staphylococcus aureus 84/05 isolates after 18 hrs; assay type: functional; method in brief: as §1
[9] = tested on: Staphylococcus aureus; assay: Antibacterial activity against methicillin-resistant Staphylococcus aureus 90/06 isolates after 18 hrs; assay type: functional; method in brief: as §1
[10] = tested on: Staphylococcus aureus; assay: Antibacterial activity against methicillin-susceptible Staphylococcus aureus 2/04 isolates after 18 hrs; assay type: functional; method in brief: as §1
[11] = tested on: Staphylococcus aureus; assay: Antibacterial activity against Staphylococcus aureus NCTC 4163 at 400 ug/disk after 24 to 48 hrs by disc-diffusion method; assay type: functional; details: read-out: IZ
[12] = tested on: Staphylococcus aureus; assay: Antibacterial activity against Staphylococcus aureus ATCC 25923 at 400 ug/disk after 24 to 48 hrs by disc-diffusion method; assay type: functional; details: read-out: IZ
[13] = tested on: Staphylococcus aureus; assay: Antibacterial activity against methicillin-resistant Staphylococcus aureus 54/05 isolates after 18 hrs; assay type: functional; method in brief: as §1
[14] = tested on: Staphylococcus aureus; assay: Antibacterial activity against methicillin-resistant Staphylococcus aureus 53/05 isolates after 18 hrs; assay type: functional; method in brief: as §1
[15] = tested on: Staphylococcus aureus; assay: Antibacterial activity against methicillin-susceptible Staphylococcus aureus 112/06 isolates after 18 hrs; assay type: functional; method in brief: as §1
[16] = tested on: Staphylococcus aureus; assay: Antibacterial activity against methicillin-susceptible Staphylococcus aureus 42/05 isolates after 18 hrs; assay type: functional; method in brief: as §1
[17] = tested on: Staphylococcus aureus; assay: Antibacterial activity against methicillin-resistant Staphylococcus aureus 80/05 isolates after 18 hrs; assay type: functional; method in brief: as §1
[18] = tested on: Staphylococcus aureus; assay: Antibacterial activity against Staphylococcus aureus ATCC 6538P at 100 ug/disk after 24 to 48 hrs by disc-diffusion method; assay type: functional; details: read-out: IZ
[19] = tested on: Staphylococcus aureus; assay: Antibacterial activity against methicillin-susceptible Staphylococcus aureus 65/05 isolates after 18 hrs; assay type: functional; method in brief: as §1
[20] = tested on: Staphylococcus aureus; assay: Antibacterial activity against methicillin-resistant Staphylococcus aureus 56/05 isolates after 18 hrs; assay type: functional; method in brief: as §1
[21] = tested on: Staphylococcus aureus; assay: Antibacterial activity against Staphylococcus aureus ATCC 6538P at 400 ug/disk after 24 to 48 hrs by disc-diffusion method; assay type: functional; details: read-out: IZ
[22] = tested on: Pseudomonas aeruginosa; assay: Antibacterial activity against Pseudomonas aeruginosa ATCC 15442 at 100 ug/disk […] by disc-diffusion method; assay type: functional, organism-based
[23] = tested on: Pseudomonas aeruginosa; assay: Antibacterial activity against Pseudomonas aeruginosa NCTC 6749 at 400 ug/disk […] by disc-diffusion method; assay type: functional, organism-based
[24] = tested on: Staphylococcus aureus; assay: Antibacterial activity against methicillin-resistant Staphylococcus aureus 29/04 isolates after 18 hrs; assay type: functional; method in brief: as §1
[25] = tested on: Staphylococcus aureus; assay: Antibacterial activity against methicillin-resistant Staphylococcus aureus 46/05 isolates after 18 hrs; assay type: functional; method in brief: as §1
[26] = tested on: Staphylococcus aureus; assay: Antibacterial activity against methicillin-resistant Staphylococcus aureus 79/05 isolates after 18 hrs; assay type: functional; method in brief: as §1
[27] = tested on: Bacillus subtilis; assay: Antibacterial activity against Bacillus subtilis ATCC 6633 at 400 ug/disk […] by disc-diffusion method; assay type: functional; details: read-out: IZ
[28] = tested on: Staphylococcus aureus; assay: Antibacterial activity against methicillin-resistant Staphylococcus aureus 47/05 isolates after 18 hrs; assay type: functional; method in brief: as §1
[29] = tested on: Staphylococcus aureus; assay: Antibacterial activity against methicillin-resistant Staphylococcus aureus 92/06 isolates after 18 hrs; assay type: functional; method in brief: as §1
[30] = tested on: Staphylococcus aureus; assay: Antibacterial activity against methicillin-susceptible Staphylococcus aureus 40/05 isolates after 18 hrs; assay type: functional; method in brief: as §1
[31] = tested on: Staphylococcus aureus; assay: Antibacterial activity against methicillin-susceptible Staphylococcus aureus 36/05 isolates after 18 hrs; assay type: functional; method in brief: as §1
[32] = tested on: Staphylococcus aureus; assay: Antibacterial activity against Staphylococcus aureus ATCC 29213 after 18 hrs; assay type: functional; details: ATCC 29213, 18 h; method in brief: as §1
[33] = tested on: Staphylococcus aureus; assay: Antibacterial activity against Staphylococcus aureus NCTC 4163 at 100 ug/disk after 24 to 48 hrs by disc-diffusion method; assay type: functional; details: read-out: IZ

CC1=C(C)C2(C)C3C(=O)N(OCC(O)C[N+](C)(C)CC(O)CON4C(=O)C5C(C4=O)C4(C)C(C)=C(C)C5(C)C4C)C(=O)C3C1(C)C2C.[Cl-] (stereo not drawn)
MIC [1]: 100 µg/mL | zone of inhibition at 100 µg/disc [2]: 16 mm | MIC [3]: 50 µg/mL | Activity [4]: inactive | Activity [5]: inactive | MIC [6]: 50 µg/mL | MIC [7]: 25 µg/mL | MIC [8]: 50 µg/mL | MIC [9]: 100 µg/mL | MIC [10]: 25 µg/mL | zone of inhibition at 400 µg/disc [11]: 24 mm | zone of inhibition at 400 µg/disc [12]: 20 mm | MIC [13]: 50 µg/mL | MIC [14]: 50 µg/mL | MIC [15]: 50 µg/mL | MIC [16]: 25 µg/mL | MIC [17]: 50 µg/mL | zone of inhibition at 100 µg/disc [18]: 17 mm | MIC [19]: 25 µg/mL | MIC [20]: 50 µg/mL | zone of inhibition at 400 µg/disc [21]: 23 mm | Activity [22]: inactive | Activity [23]: inactive | MIC [24]: 200 µg/mL | MIC [25]: 50 µg/mL | MIC [26]: 200 µg/mL | zone of inhibition at 400 µg/disc [27]: 30 mm | MIC [28]: 50 µg/mL | MIC [29]: 100 µg/mL | MIC [30]: 50 µg/mL | MIC [31]: 50 µg/mL | MIC [32]: 50 µg/mL | zone of inhibition at 100 µg/disc [33]: 17 mm
